Laboratory results as given in PubChem BioAssay.
The source made the active and inactive calls.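 How the source made its calls, unless noted: active means viability at or under a set limit in both replicates, limit being median viability minus 3 SD (cut at about 48% in these data, passing the limit was not always enough); inconclusive means at or under the limit in just one replicate; inactive means at or above the limit in both replicates.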

What was measured:
[1] = reducers of endogenous Her2 protein level, primary screen, SKBR3 breast tumor cells, AlphaScreen, ATP viability (AID 461;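 active means Her2 level under about 52% in both replicate screens, with viability over 70% of control, limit read from the data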;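 on Her2 level: lower value means less Her2 protein in the cells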;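 on viability: percent of carrier control wells set as 100% viability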); settings: 18-24 h, measured here: SKBR3 viability, ATP luminescence, at 10 µM
[2] = biological target: Receptor tyrosine-protein kinase erbB-2 (Homo sapiens) (UniProt P04626); assay: as above; settings: 18-24 h, at 10 µM, stronger effect = lower value
Receptor tyrosine-protein kinase erbB-2 (Homo sapiens), sequence (P04626 whole entry, looked up): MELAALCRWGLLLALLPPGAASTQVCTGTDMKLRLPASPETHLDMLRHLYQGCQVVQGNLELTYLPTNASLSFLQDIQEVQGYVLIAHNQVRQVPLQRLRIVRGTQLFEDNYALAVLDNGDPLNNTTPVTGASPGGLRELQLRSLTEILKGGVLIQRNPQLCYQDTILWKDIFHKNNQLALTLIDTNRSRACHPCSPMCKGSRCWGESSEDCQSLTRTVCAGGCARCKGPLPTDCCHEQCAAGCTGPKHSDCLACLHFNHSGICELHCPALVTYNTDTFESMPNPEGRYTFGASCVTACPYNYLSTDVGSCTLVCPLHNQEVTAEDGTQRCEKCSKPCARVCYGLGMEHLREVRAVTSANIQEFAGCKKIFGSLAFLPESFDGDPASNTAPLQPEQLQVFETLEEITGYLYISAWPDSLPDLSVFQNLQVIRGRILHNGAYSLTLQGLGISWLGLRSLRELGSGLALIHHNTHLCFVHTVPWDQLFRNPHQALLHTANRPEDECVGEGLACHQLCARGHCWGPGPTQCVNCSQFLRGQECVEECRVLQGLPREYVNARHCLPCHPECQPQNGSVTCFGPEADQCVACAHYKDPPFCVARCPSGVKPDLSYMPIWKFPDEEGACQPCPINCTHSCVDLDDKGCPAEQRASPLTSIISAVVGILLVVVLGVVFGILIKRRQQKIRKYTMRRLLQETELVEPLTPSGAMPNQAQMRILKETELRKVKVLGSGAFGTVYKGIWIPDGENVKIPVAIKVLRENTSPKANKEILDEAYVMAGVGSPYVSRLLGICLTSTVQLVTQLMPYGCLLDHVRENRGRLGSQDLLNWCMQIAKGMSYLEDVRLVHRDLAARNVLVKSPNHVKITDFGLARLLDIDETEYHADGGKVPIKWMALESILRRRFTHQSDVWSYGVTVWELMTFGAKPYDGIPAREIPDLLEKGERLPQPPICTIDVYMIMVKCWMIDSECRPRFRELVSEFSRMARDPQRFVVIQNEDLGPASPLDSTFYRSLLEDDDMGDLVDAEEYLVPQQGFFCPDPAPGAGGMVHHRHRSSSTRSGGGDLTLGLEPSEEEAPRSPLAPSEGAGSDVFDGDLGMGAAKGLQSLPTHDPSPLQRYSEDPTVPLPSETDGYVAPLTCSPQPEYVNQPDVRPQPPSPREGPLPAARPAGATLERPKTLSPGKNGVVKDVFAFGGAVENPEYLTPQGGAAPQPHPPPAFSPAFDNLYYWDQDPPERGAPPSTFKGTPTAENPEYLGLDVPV

[3] = SK-BR-3 cell growth inhibitors, pilot screen, 24 h, human (AID 572;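 active means viability at or below 10% of carrier control in both of two separate runs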;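 further: compound exposure lasted between 18 and 24 h rather than exactly 24 h; 100% = carrier-treated control wells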); settings: SK-BR-3 viability, CellTiter-Glo luminescence, at 10 µM, stronger effect = lower value
[4] = HUVEC growth inhibition – cell-based, human, primary screen (AID 575;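 active means viability at or below 30% in both replicate assays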;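 further: 100% = median of untreated cell wells with 0.1% DMSO on each plate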); settings: HUVEC proliferation, CellTiter-Glo luminescence, 72 h; at 10 µM; stronger effect = lower value
Summary of the method: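 Test system: primary human umbilical vein endothelial cells; medium: endothelial basal medium with 2% FBS plus growth supplements; dosing: 10 µM compound only; times: 72 h treatment at 37 °C; signal: CTG luminescence; read-out: % viability relative to median vehicle-well signal on each plate; control set: vehicle and MePR control wells; plate: 384-well, collagen-coated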

[5] = growth inhibitors of H69AR lung tumor, primary screen, human, duplicate replicates (AID 580); settings: H69AR lung tumor cells viability, ATP luminescence, 72 h; at 10 µM; stronger effect = lower value;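 further: 100% = mean luminescence of untreated wells and 0% = no signal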
[6] = reversal of MRP1-mediated doxorubicin resistance, pilot screen, H69AR cells, doxorubicin co-treatment (AID 601;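 active means viability loss from added drug above about 55%, and viability with drug at most 40%, in both replicates, limit read from the data, passing the limit was not always enough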); settings: CellTiter-Glo, 72 h, at 10 µM; for differential viability (reversal): stronger effect = higher value
[7] = 384-well plate pilot, post-Golgi transport modulator project, inhibition of yeast transport mutant growth (AID 636; in the data active means inhibition above about 31%); settings: absorbance 615 nm, about 18 h, stronger effect = higher value
[8] = growth suppression of yeast trafficking mutant, preliminary HTS, modulators of trafficking downstream of Golgi apparatus project, 1536-format plate, OD 615 nm (AID 637; in the data active means inhibition above about 30%); settings: yeast transport mutant growth, absorbance 615 nm, 18 h; stronger effect = higher value
[9] = H69AR cells + 2 uM doxorubicin, measured here: viability with 2 uM doxorubicin, stronger effect = lower value
[10] = H69AR cells, compound alone cytotoxicity

Compound	viability [1] [%]	Her2 level [2]	viability [3]	viability [4]	viability [5]	differential viability (reversal) ([6]; H69AR cells + 2 uM doxorubicin)	viability [6, 9] [%]	viability [6, 10] [%]	inhibition [7]	inhibition [8]
CCCCCc1c(C)nc(N2CCc3ccccc32)[nH]c1=O	92.5	90% (inactive)	92.5% (inactive)	57.4% (inactive)	94.6% (inactive)	-0.605% (inactive)	95.2	94.6	-0.68% (inactive)	3.17% (inactive)
Cc1ccc(NC(=O)CNc2cccc(C)c2C)c(C)c1	106	86.5% (inactive)	106% (inactive)	98.3% (inactive)	79.2% (inactive)	10.1% (inactive)	69	79.2	-0.53% (inactive)	-1.45% (inactive)
CCCCCCC(C)n1[nH]c(=O)c2c(C)cc(=O)[nH]c21 (stereo not given)	89.5	107% (inactive)	89.5% (inactive)	77.7% (inactive)	94.2% (inactive)	-4.37% (inactive)	98.6	94.2	-1.73% (inactive)	-7.54% (inactive)
CCOc1cccc(/C(O)=C2/C(=O)C(=O)N(CCN3CCOCC3)C2c2cccnc2)c1 (stereo not given)	98.5	99.5% (inactive)	98.5% (inactive)	87.3% (inactive)	103% (inactive)	5.18% (inactive)	98.2	103	-3.68% (inactive)	-3.17% (inactive)
O=C(c1c(F)cccc1F)N(Cc1ccccn1)C1CCCC1	78	108% (inactive)	78% (inactive)	106% (inactive)	93.6% (inactive)	4.68% (inactive)	88.9	93.6	3.6% (inactive)	26.3% (inactive)
CCOC(=O)N1CCC(NC(=O)CS(=O)(=O)Cc2nc(-c3ccccc3C)oc2C)CC1	105	95% (inactive)	105% (inactive)	114% (inactive)	95.7% (inactive)	-4.35% (inactive)	100	95.7	-3.73% (inactive)	0.66% (inactive)
COc1cccc(-n2nnnc2SCC(=O)NCc2ccco2)c1	117	92.5% (inactive)	117% (inactive)	90.5% (inactive)	83.2% (inactive)	5.98% (inactive)	77.2	83.2	-4.8% (inactive)	4.52% (inactive)
Cc1ccc(S(=O)(=O)N(CC(=O)N2CCOCC2)CC(=O)N2CCOCC2)cc1	104	87% (inactive)	104% (inactive)	110% (inactive)	107% (inactive)	5.66% (inactive)	101	107	-4.87% (inactive)	3.17% (inactive)
COc1ccccc1C1C(C(C)=O)=C(O)C(=O)N1CCc1ccccc1 (stereo not given)	93.5	102% (inactive)	93.5% (inactive)	98.1% (inactive)	104% (inactive)	9.69% (inactive)	94.5	104	-5.07% (inactive)	3.87% (inactive)
O=C(NCc1ccccn1)C(C(=O)c1ccc(F)cc1)n1ccccc1=O (stereo not given)	86.5	95.5% (inactive)	86.5% (inactive)	97.9% (inactive)	96.4% (inactive)	-3.97% (inactive)	100	96.4	-4.05% (inactive)	4.1% (inactive)
COC(=O)Cc1csc(N)n1	95	82.5% (inactive)	95% (inactive)	90.1% (inactive)	93% (inactive)	4.79% (inactive)	88.2	93	0.92% (inactive)	-3.27% (inactive)
Cn1c(=O)n(CC(=O)OCc2ccccc2)c(=O)c2c1nc1n2CCCN1C1CCCCC1	81	86% (inactive)	81% (inactive)	96.4% (inactive)	78.7% (inactive)	32.8% (inactive)	45.9	78.7	-6.35% (inactive)	-0.16% (inactive)
Cc1cc(=O)n(C)c(=O)n1CCCNc1ccccc1	82	115% (inactive)	82% (inactive)	83.7% (inactive)	99.9% (inactive)	11.4% (inactive)	88.5	99.9	0% (inactive)	-5% (inactive)
COc1cc(NC(=O)c2cc(CC(C)C)on2)c(OC)cc1Cl	92	102% (inactive)	92% (inactive)	105% (inactive)	88.9% (inactive)	-3.37% (inactive)	92.2	88.9	1.15% (inactive)	-5.33% (inactive)
Cn1c(=O)c2c(ncn2CC(=O)OCC(=O)NC2CCCc3ccccc32)n(C)c1=O (stereo not given)	98	94% (inactive)	98% (inactive)	110% (inactive)	97.7% (inactive)	5.3% (inactive)	92.4	97.7	-0.68% (inactive)	1.59% (inactive)
O=C(NCCC1=CCCCC1)C1CC(=O)N(C2CCCCCC2)C1 (stereo not given)	98	110% (inactive)	98% (inactive)	104% (inactive)	99.5% (inactive)	11% (inactive)	88.5	99.5	-1.15% (inactive)	-0.67% (inactive)
CCN(CC)CCN1C(=O)C(O)=C(C(=O)c2cccs2)C1c1ccccn1 (stereo not given)	86	82% (inactive)	86% (inactive)	100% (inactive)	98% (inactive)	18.6% (inactive)	79.5	98	-4.86% (inactive)	-1.59% (inactive)
CCOc1ccc2ccccc2c1/C=N/n1cncn1	99.5	101% (inactive)	99.5% (inactive)	87% (inactive)	92.3% (inactive)	-11.2% (inactive)	103	92.3	-5.53% (inactive)	1.64% (inactive)
COc1ccc2c(c1)cc(C(=O)O)n2C	92.5	73% (inactive)	92.5% (inactive)	102% (inactive)	98.7% (inactive)	8.84% (inactive)	89.9	98.7	-5.39% (inactive)	-5.67% (inactive)
CN(C)C(=O)N1CCCC(C(=O)NCc2ccccc2)C1 (stereo not given)	89	92% (inactive)	89% (inactive)	102% (inactive)	87.8% (inactive)	-18.9% (inactive)	107	87.8	1.92% (inactive)	4.5% (inactive)
CC(=O)Nc1ccc(S(=O)(=O)NCc2cn3c(C)csc3n2)cc1	116	106% (inactive)	116% (inactive)	107% (inactive)	102% (inactive)	20.4% (inactive)	81.3	102	-8.31% (inactive)	-3.02% (inactive)
FC(F)Sc1nnc(-c2cccs2)n1-c1ccccc1	101	92% (inactive)	101% (inactive)	93.6% (inactive)	98% (inactive)	10.1% (inactive)	87.9	98	-7.33% (inactive)	2.74% (inactive)
COC(=O)c1cc2ccsc2n1Cc1nc(-c2ccc(OC)cc2)oc1C	85.5	82% (inactive)	85.5% (inactive)	67.5% (inactive)	83.6% (inactive)	-12% (inactive)	95.6	83.6	0.13% (inactive)	-4.67% (inactive)
Cc1noc(NS(=O)(=O)c2ccc(N3C(=O)c4ccccc4C3=O)cc2)c1C	116	98% (inactive)	116% (inactive)	99.1% (inactive)	107% (inactive)	0.49% (inactive)	106	107	-3.47% (inactive)	2.58% (inactive)
O=C(NCc1ccco1)C1(S(=O)(=O)c2ccc(Cl)cc2)CC1	94	86% (inactive)	94% (inactive)	103% (inactive)	71.2% (inactive)	-21.5% (inactive)	92.8	71.2	-0.65% (inactive)	24.1% (inactive)
Nc1c(C(=O)NCCc2ccccc2)nnn1Cc1ccccc1	108	97.5% (inactive)	108% (inactive)	89% (inactive)	95.8% (inactive)	11.2% (inactive)	84.7	95.8	-8.55% (inactive)	-1.45% (inactive)
CCOC(=O)CNC(=O)Nc1nnc(-c2ccc(OCC)cc2)o1	99	92% (inactive)	99% (inactive)	105% (inactive)	98.3% (inactive)	8% (inactive)	90.3	98.3	-1.08% (inactive)	-3.02% (inactive)
CCC1Oc2ccc(C)cc2N(CC(=O)N(Cc2cccnc2)Cc2ccc(C)o2)C1=O (stereo not given)	93	84% (inactive)	93% (inactive)	83.7% (inactive)	74.8% (inactive)	41.1% (inactive)	33.7	74.8	-6.27% (inactive)	6.56% (inactive)
O=C(Nc1cccc(NC(=O)c2cccnc2)c1)c1cccnc1	89	80% (inactive)	89% (inactive)	119% (inactive)	86.7% (inactive)	-2.21% (inactive)	88.9	86.7	-5% (inactive)	1.67% (inactive)
